Screening results as filed in PubChem BioAssay.
Only some compounds are listed: those with a hit (about 1.7% of all), similar ones and a draw of the others.
m5-HT2A agonist = agonists of mouse serotonin 5-HT2A receptor (HTR2A) | AID 624169 | CHO-K1 mHTR2A beta-arrestin complementation, luminescence; percent of 30 µM serotonin response | activation, % at 7.6 µM | 360,000 compounds, 0.66% hits | P35363;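 active = activation above a run cutoff, the mean activation of all tested compounds plus 3 SD, cut at about 14% in these data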
Target sequence (P35363 whole entry, looked up): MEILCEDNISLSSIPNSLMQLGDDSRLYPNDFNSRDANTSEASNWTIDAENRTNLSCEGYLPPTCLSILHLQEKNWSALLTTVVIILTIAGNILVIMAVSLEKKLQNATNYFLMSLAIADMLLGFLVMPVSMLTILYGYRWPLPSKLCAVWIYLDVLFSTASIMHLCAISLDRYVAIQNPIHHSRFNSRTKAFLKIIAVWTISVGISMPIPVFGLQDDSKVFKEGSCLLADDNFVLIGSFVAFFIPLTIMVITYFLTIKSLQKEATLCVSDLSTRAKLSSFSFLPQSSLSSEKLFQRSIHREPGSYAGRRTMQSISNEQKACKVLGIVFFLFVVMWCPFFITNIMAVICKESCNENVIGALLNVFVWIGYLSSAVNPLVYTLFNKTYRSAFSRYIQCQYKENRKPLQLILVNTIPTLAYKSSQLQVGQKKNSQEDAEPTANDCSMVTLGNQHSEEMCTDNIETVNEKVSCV
T cell modulator = T cell immune modulators affecting CD8 T cell-vesicle binding | response (vesicle binding), % at 7 µM | 330,000 compounds, 0.068% hits | 2C CD8+ T cell-vesicle binding, flow cytometry; active compounds read low;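 active = response, share of CD8 T cells binding vesicles, and their 90th percentile fluorescence all below set limits, cut at about 80% in these data, passing the limit was not always enough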;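 note: values below 100% mean blocked vesicle binding to the CD8+ T cells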
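Assay system – 2C mouse CD8+ T cells · Also added – QL9-loaded Drosophila micro-vesicles · Timing – Cell–vesicle co-incubation 1.5 h at 37 °C, staining 20 min on ice · Signal – flow cytometry of vesicle-bound cells · Measure – percent CD8+ FL2 mean versus row control · Controls – Peptide-free naked vesicles (low) and QL9 vesicles with 0.7% DMSO vehicle (high)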
JMJD2C inh = inhibitors of human GASC-1 (JMJD2C) demethylase | Q9H3R0 | GST-JMJD2C(1-420) H3K9me3 demethylation, DELFIA europium | inhibition, % at 2.35 µM | 330,000 compounds, 0.069% hits;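 active = more than half of a compound's replicate wells show inhibition beyond 50%, single wells judged on their own value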;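 note: signal counts dimethyl H3K9 product captured on neutravidin plate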
PP5 primary = inhibitors of human protein phosphatase 5 (PP5); P53041; purified PP5c, OMFP substrate fluorescence; inhibition, % at 6.7 µM; 320,000 compounds, 0.18% hits;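 active = inhibition above the campaign's mean inhibition across all tested compounds plus 3 SD, cut at about 9.5% in these data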
PP1 counter = counter-screen for PP5 inhibitors: inhibitors of human PP1-alpha | P62136 | purified PP1alpha, OMFP fluorescence | 320,000 compounds, 0.9% hits | inhibition, % at 6.7 µM | AID 2235;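 active = inhibition above the mean inhibition of all tested compounds plus 3 SD, computed separately for each screening campaign, cut at about 15% in these data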
PP5 conf = PP5 (human) inhibition, confirmation. shares compounds with PP5 primary. Purified PP5, fluorogenic phosphatase substrate, fluorescence. inhibition, % at 6.7 µM. 460 compounds, 22% hits. AID 2331; in the data active = inhibition above about 9.5%
PP1 counter 3x = PP1 phosphatase inhibition, counter-screen for PP5 inhibitors; shares compounds with PP5 primary; PP1 enzyme, fluorescent phosphatase substrate; inhibition, % at 6.7 µM; 460 compounds, 4% hits; AID 2355; in the data active = inhibition above about 16%
PP1 inh confirm = human PP1 phosphatase inhibition, confirmation; shares compounds with PP1 counter; purified PP1alpha, OMFP substrate fluorescence; inhibition, % at 6.7 µM; 1,900 compounds, 52% hits;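 active = mean PP1 inhibition above a set limit taken from the earlier primary screen, cut at about 15% in these data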
PP5 counter = counter-screen for PP1 inhibitors: human PP5 phosphatase inhibition; shares compounds with PP1 counter; purified PP5c, OMFP fluorescence; inhibition, % at 6.7 µM; 1,900 compounds, 4% hits;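 active = mean PP5 inhibition over triplicate wells above about 9.5% taken from the earlier PP1 screen, limit read from the data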
Hits are given with their value; i = inactive; nt = no result shown; ! = not active in a repeat.

SMILES | m5-HT2A agonist | T cell modulator | JMJD2C inh | PP5 primary | PP1 counter | others
O=C(Nc1ccccc1)c1c(O)[nH]c(=S)[nH]c1=O | i | i | i | i | 16.0
CN(C)[C@@H]1C(=O)C(C(N)=O)=C(O)[C@@]2(O)C(=O)C3=C(O)c4c(O)cccc4[C@@](C)(O)[C@H]3[C@H](O)[C@@H]12 | i | i | i | i | 44.0 | PP1 inh confirm=19.7;PP5 counter=i
CN(C)C1(CNC(=O)c2cc(S(=O)(=O)N3CCOCC3)c(Cl)cc2Cl)CCCCC1 | i | i | i | i | i
CC(C)S(=O)(=O)N1Cc2ccccc2-n2nncc2C1 | i | nt | nt | nt | nt
COC(=O)c1ccc(NC(=O)NC(=O)Oc2ccccc2)cc1 | i | i | i | i | i
CC1(C)N=C(c2ccccc2)[C@@H]2C(c3ccc([N+](=O)[O-])cc3)N21 (stereo not given in full) | i | i | i | i | i
O=C(O)C1C2CCC(O2)C1C(=O)Nc1cccc(Br)c1 (stereo not given) | i | i | i | 68.6 | 69.1 | PP1 inh confirm=i;PP5 counter=18.6
CSc1ccc(C(=O)C2CCCN(Cc3cnc(SC)nc3)C2)cc1 (stereo not given) | i | i | i | i | i
O=C(O)c1cccc(N=Nc2c(O)[nH]c(=O)[nH]c2=O)c1 | i | 46.8 | i | i | i
NCCc1cc(O)c(O)cc1O | i | nt | nt | nt | nt
COC(=O)C1=C(c2ccc(-c3ccccc3)c(F)c2)C[C@@H]2CC[C@H]1N2C(=O)NCCNC(C)=O | i | i | i | i | i
NC(Cc1cc(O)c(O)cc1O)C(=O)O (stereo not given) | nt | i | nt | i | 68.5
O=C(Nc1ccccc1)c1c(O)[nH]c(=O)[nH]c1=O | i | i | i | i | i
CCOc1ccc(-n2c(O)c(C=NCCN3CCNCC3)c(=O)[nH]c2=O)cc1 | i | i | i | i | i
COC(=O)C1=C(c2cccc(OCc3ccccc3)c2)C[C@@H]2CC[C@H]1N2C(=O)NCc1ccc(N(C)C)cc1 | i | i | i | i | i
C/C1=C\[C@@H](C)C/C=C/[C@H]2[C@@H]3O[C@]3(C)[C@@H](C)[C@H]3[C@H](Cc4c[nH]c5ccccc45)NC(=O)[C@]32C(=O)/C=C/C(=O)[C@@H]1O | 21.6 | i | i | i | i
COC(=O)C1=C(c2ccc(C(C)=O)cc2)C[C@@H]2CC[C@H]1N2C(=O)N1CCC(C)CC1 | i | i | i | i | i
COC(=O)C1=C(c2ccc(-c3ccccc3)c(F)c2)C[C@@H]2CC[C@H]1N2C(=O)NCc1cccc2ccccc12 | i | i | i | i | 23.1 | PP1 inh confirm=i;PP5 counter=i
COC(=O)C1=C(c2cccc(OCc3ccccc3)c2)C[C@@H]2CC[C@H]1N2C(=O)NCc1ccc(C(C)(C)C)cc1 | i | i | i | i | 19.6 | PP1 inh confirm=i;PP5 counter=i
CN1CCN(C(=O)COc2ccc(N(C)S(=O)(=O)c3ccc(F)cc3)cc2)CC1 | i | i | i | i | i
CCN(CC)c1ccc(N=Cc2c(O)n(-c3ccccc3C)c(=O)[nH]c2=O)cc1 | i | i | i | i | i
CC/C(=C(\c1ccccc1)c1ccc(OCCN(C)C)cc1)c1ccccc1 | i | i | i | i | 17.2!
COc1ccc(Cn2c(N)c(C(=O)NCc3ccco3)c3nc4ccccc4nc32)cc1 | i | i | i | 11.1 | i | PP5 conf=11.3;PP1 counter 3x=i
CN(C)[C@@H]1C(=O)C(C(N)=O)=C(O)[C@@]2(O)C(=O)C3=C(O)c4c(O)cccc4[C@@](C)(O)C3C[C@@H]12 (stereo not given in full) | i | i | i | i | i
CC(C)[C@H]1C(=O)N2CCC[C@H]2[C@]2(O)O[C@](NC(=O)[C@@H]3C=C4c5cccc6[nH]cc(c56)C[C@H]4N(C)C3)(C(C)C)C(=O)N12 | 48.6 | i | i | i | i
SMILES | m5-HT2A agonist | T cell modulator | JMJD2C inh | PP5 primary | PP1 counter | others
C[C@]12CCC3C(CC[C@H]4[C@@H](O)[C@H](O)CC[C@]34C)C1CCC2=O (stereo not given in full) | i | nt | nt | nt | nt
Cc1cc(Cl)ccc1OC(C)C(=O)O (stereo not given) | 14.8 | i | i | i | i
Cc1ccc(OCCOc2cccc(C=C3C(=O)NC(=O)NC3=O)c2)cc1 | i | i | i | i | i
CC1=CC2/C=C(\C)CCC(O)C(O)/C=C/C(=O)C23C(=O)NC(CC(C)C)C3C1C (stereo not given) | i | i | i | i | i
Cc1cc(C)cc(OCCOc2cccc(C=C3C(=O)NC(=O)NC3=O)c2)c1 | i | i | 67.7 | i | i
CCCCCc1nc2ccccc2c(=O)n1-c1ccc(Cl)cc1[N+](=O)[O-] | i | i | i | i | i
OC(COCc1ccc(Cl)cc1)CN1CC=C(c2ccccc2)CC1 (stereo not given) | 19.3! | i | i | i | i
CCCCCn1c(=O)c(C(=O)Nc2ncccc2C)c(O)c2ccccc21 | i | i | i | i | 25.4 | PP1 inh confirm=21.7;PP5 counter=i
CCOc1ccccc1-n1c(O)c(C=Nc2ccc(N(CC)CC)cc2)c(=O)[nH]c1=O | i | i | i | 12.1 | i | PP5 conf=i;PP1 counter 3x=i
CCOC(=O)C1(c2ccccc2)CCN(CCc2ccc(NC(=O)CCC(=O)O)cc2)CC1 | i | nt | nt | nt | nt
O=C1NC(=O)N(Cc2ccco2)C(=O)/C1=C/c1ccc(-c2cccc([N+](=O)[O-])c2)o1 | i | i | i | i | 33.4 | PP1 inh confirm=15.9;PP5 counter=i
CC(C)C(O)(C(=O)OCC1=CCN2CCC(O)C12)C(C)O (stereo not given) | i | nt | nt | nt | nt
CC(C)C[C@H]1C(=O)N2CCCC2[C@]2(O)O[C@](NC(=O)[C@@H]3C=C4c5cccc6[nH]cc(c56)CC4N(C)C3)(C(C)C)C(=O)N12 (stereo not given in full) | 29.9 | i | i | i | i
O=C1NC(=O)N(Cc2ccccc2)C(=O)/C1=C/C=C/c1ccco1 | i | i | 57.6 | i | i
NC(N)=N/N=C/c1cn(-c2ccccc2)nc1-c1cccs1 | i | i | i | i | 16.8
c1ccc2c3c(ccc2c1)OCC1CONC31 (stereo not given) | nt | i | 82.3 | i | i
CCCCn1c(NC(=O)c2ccco2)c(C(=O)OCC)c2nc3ccccc3nc21 | i | i | i | 9.6 | i | PP5 conf=36.6;PP1 counter 3x=i
O=C(N/N=C/c1c(O)n(Cc2ccc(F)cc2)c(=O)[nH]c1=O)c1ccccc1O | i | i | i | i | 20.6 | PP1 inh confirm=i;PP5 counter=i
CCC(=O)c1ccc(OC(=O)N(C)c2ccccc2)cc1 | i | i | i | i | i
